Laboratory results published in ChEMBL document CHEMBL3407422, “2-(2-oxo-morpholin-3-yl)-acetamide derivatives as broad-spectrum antifungal agents” (J Med Chem, 2015).
In brackets after ≈: the same amount, converted by molar mass. Activity calls are given as the source filed them. The rule behind the calls is not given here.

Tests used:
CYP3A4 = CYP3A4 (Homo sapiens, UniProt P08684); assay: Inhibition of CYP3A4 (unknown origin) at 10 uM; assay type: ADME
[1] = Half life in simulated intestinal fluid […]; assay type: ADME
CYP1A2 = target: T1, CYP1A2 (Homo sapiens, UniProt P05177); assay: Inhibition of CYP1A2 (unknown origin) at 10 uM; assay type: ADME
T1 sequence (P05177 whole entry): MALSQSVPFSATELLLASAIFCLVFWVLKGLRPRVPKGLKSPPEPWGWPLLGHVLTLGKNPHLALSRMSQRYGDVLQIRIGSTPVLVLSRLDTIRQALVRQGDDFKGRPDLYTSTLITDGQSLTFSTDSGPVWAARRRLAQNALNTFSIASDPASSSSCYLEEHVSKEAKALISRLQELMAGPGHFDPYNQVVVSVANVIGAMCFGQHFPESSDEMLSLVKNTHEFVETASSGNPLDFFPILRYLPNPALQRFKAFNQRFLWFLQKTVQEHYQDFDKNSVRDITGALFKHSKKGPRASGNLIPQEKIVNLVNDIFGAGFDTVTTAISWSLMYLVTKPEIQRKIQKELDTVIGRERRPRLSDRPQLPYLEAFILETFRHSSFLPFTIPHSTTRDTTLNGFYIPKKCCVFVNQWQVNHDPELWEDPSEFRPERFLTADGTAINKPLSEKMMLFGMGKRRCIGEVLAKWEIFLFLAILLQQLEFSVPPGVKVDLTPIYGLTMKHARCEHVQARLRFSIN

[2] = Kinetic solubility of the compound at pH 7.4; assay type: physicochemical; conditions: buffer, read-out: Kinetic_solubility
CYP2C19 = CYP2C19 (Homo sapiens, UniProt P33261); assay: Inhibition of CYP2C19 (unknown origin) at 10 uM; assay type: ADME
Microsporum canis = assay: Fungicidal activity against Microsporum canis B68128; assay type: functional
Outline: (§1)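 Inoculum of 10^3 CFU in RPMI-MOPS added to prediluted compound, highest concentration 64 µM. Growth read by resazurin fluorescence (ex 550, em 590 nm). IC50 is 50% growth inhibition versus untreated controls. Three independent replicates.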

Candida albicans [3] = assay: Antifungal activity against Candida albicans SC5314 infected in BALB/c mouse assessed as reduction in reduction in fungal load in kidney at 10 mg/kg/day, ip for 5 days relative to vehicle-treated control; assay type: functional, organism-based
Outline: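 BALB/c mice given cyclophosphamide 100 mg/kg at 4 days and 24 h before infection and at 3 days after. Infected IV with 2×10^3 SC5314 cells in saline. Dosed IP daily for 5 days from 16 h post-infection, in DMSO/0.5% methylcellulose (5/95). Organs taken on day 7, homogenized and plated on BHI agar (18 h, 37 °C). CFU/g compared with vehicle.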

[4] = Plasma protein binding in human; assay type: ADME, cell-free; conditions: read-out: PPB (converted)
CYP2D6 = CYP2D6 (Homo sapiens, UniProt P10635); assay: Inhibition of CYP2D6 (unknown origin) at 10 uM; assay type: ADME
Nakaseomyces glabratus = assay: Antifungal activity against Candida glabrata BG2 after 24 hrs; assay type: functional
Outline: (§2)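 Overnight YPD cultures diluted in PBS (1/200 for C. albicans, 1/400 for C. glabrata). Cells treated with compound, or 2.5% DMSO as solvent control, for 24 h at 37 °C. CFUs then counted; MFC is the concentration giving 99% killing of the inoculum.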

[5] = Half life in mouse liver microsomes; assay type: ADME
[6] = Half life in simulated gastric fluid at pH 1.2; assay type: ADME
Outline: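 Stability in simulated gastric fluid containing 800000 Units/L pepsin at pH 1.2; half-life reported.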

[7] = Drug metabolism in mouse liver microsomes at 10 uM after 90 mins by LC-MS/MS analysis; assay type: ADME; conditions: 1.5 h
CYP2C9 = CYP2C9 (Homo sapiens, UniProt P11712); assay: Inhibition of CYP2C9 (unknown origin) at 10 uM; assay type: ADME
[8] = test system: Trichophyton mentagrophytes; assay: Fungicidal activity against Trichophyton mentagrophytes B70554; assay type: functional, organism-based; outline: as §1
hERG (KCNH2) = hERG (KCNH2) (Homo sapiens, UniProt Q12809); assay: Inhibition of human ERG channel at 10 uM
[9] = Cytotoxicity against human MRC5 SV2 cells after 72 hrs by fluorescence assay; assay type: cell-based
Outline: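 MRC-5 SV2 cells (10^4/well) grown in MEM with L-glutamine, NaHCO3 and 5% FCS. Incubated with compound 72 h at 37 °C, 5% CO2, then resazurin added for 24 h. Fluorescence read at ex 530, em 590 nm.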

Aspergillus flavus = assay: Antifungal activity against Aspergillus flavus CBS111.45 after 24 hrs by two-fold dilution method; assay type: functional; conditions: CBS111.45, 24 h
Outline: (§3)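 Spores at 2×10^4 spores/mL in potato dextrose broth, incubated with a 2-fold compound dilution series for 24 h at 25 °C. Growth read by microspectrophotometry of the liquid cultures. MIC taken as the lowest concentration inhibiting fungal growth.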

[10] = Apparent permeability from apical to basolateral side in human Caco2 cells; assay type: ADME, cell-based; conditions: Caco-2
Candida albicans [11] = assay: Antifungal activity against Candida albicans SC5314 after 24 hrs; assay type: functional; outline: as §2
[12] = Half life in human liver microsomes; assay type: ADME
Sporothrix schenckii = assay: Fungicidal activity against Sporothrix schenckii B62482; assay type: functional, organism-based; outline: as §1
[13] = Half life in human plasma; assay type: ADME, cell-free
Aspergillus fumigatus = assay: Antifungal activity against Aspergillus fumigatus CBS 117202 after 24 hrs by two-fold dilution method; assay type: functional; conditions: CBS 117202, 24 h; outline: as §3
Trichophyton rubrum = assay: Fungicidal activity against Trichophyton rubrum B68183; assay type: functional, organism-based; outline: as §1
[14] = Apparent permeability from basolateral to apical side in human Caco2 cells; assay type: ADME, cell-based; conditions: Caco-2

Sequence of hERG (KCNH2) (Q12809 whole entry): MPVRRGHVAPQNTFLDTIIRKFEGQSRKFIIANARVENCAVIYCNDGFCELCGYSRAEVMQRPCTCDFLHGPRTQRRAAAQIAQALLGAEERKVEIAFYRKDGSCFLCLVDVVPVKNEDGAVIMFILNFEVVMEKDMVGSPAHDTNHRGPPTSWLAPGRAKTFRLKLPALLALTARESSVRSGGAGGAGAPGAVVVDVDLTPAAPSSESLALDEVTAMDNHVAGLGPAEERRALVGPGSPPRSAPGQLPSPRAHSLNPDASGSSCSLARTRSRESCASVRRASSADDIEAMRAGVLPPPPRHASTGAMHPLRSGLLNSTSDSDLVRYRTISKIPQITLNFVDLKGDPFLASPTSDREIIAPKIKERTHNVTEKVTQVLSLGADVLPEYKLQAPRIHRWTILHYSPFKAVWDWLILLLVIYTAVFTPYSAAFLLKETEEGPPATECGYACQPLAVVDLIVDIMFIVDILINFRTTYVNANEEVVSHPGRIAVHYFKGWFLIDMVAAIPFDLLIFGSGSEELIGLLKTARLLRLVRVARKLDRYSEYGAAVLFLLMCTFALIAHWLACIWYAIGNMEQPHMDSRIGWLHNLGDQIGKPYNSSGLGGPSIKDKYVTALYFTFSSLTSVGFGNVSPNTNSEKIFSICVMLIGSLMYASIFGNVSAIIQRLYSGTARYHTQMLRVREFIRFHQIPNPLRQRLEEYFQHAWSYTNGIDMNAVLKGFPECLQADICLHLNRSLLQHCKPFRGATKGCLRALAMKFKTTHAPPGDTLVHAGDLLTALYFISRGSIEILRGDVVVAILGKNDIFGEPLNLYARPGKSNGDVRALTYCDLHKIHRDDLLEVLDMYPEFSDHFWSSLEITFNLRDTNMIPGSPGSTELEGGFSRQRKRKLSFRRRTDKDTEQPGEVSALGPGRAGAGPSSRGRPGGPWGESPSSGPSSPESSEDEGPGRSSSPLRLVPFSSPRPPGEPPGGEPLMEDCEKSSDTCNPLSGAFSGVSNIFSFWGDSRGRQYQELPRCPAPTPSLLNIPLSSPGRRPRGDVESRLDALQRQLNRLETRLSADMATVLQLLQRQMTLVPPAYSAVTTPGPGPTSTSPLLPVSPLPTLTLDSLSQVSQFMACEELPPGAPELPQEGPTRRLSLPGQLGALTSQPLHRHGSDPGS
Sequence of CYP2C19 (P33261 whole entry): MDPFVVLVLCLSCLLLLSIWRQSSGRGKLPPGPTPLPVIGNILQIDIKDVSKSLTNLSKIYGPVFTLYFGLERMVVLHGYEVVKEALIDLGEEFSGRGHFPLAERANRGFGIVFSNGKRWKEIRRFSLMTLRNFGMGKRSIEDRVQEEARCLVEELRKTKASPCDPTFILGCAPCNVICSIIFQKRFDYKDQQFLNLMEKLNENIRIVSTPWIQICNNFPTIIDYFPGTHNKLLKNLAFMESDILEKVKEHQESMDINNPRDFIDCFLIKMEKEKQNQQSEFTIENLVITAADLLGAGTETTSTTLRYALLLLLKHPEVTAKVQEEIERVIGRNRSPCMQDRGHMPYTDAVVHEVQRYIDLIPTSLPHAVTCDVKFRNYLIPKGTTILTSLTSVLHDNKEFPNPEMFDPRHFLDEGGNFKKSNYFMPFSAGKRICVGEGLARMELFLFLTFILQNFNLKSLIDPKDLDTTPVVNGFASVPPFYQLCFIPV
Sequence of CYP2C9 (P11712 whole entry): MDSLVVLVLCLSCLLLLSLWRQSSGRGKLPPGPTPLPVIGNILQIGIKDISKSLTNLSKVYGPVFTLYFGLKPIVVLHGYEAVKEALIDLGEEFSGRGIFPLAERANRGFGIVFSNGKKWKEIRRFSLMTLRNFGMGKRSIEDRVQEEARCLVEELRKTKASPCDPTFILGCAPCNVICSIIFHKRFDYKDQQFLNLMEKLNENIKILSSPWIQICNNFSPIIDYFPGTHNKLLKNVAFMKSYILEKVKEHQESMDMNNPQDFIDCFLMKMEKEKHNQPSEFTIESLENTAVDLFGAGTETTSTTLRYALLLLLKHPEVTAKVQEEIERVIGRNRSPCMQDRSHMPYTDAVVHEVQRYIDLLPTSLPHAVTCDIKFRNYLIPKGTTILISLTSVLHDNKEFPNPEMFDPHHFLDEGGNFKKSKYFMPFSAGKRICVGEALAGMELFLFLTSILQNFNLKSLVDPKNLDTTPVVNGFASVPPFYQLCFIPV
Sequence of CYP2D6 (P10635 whole entry): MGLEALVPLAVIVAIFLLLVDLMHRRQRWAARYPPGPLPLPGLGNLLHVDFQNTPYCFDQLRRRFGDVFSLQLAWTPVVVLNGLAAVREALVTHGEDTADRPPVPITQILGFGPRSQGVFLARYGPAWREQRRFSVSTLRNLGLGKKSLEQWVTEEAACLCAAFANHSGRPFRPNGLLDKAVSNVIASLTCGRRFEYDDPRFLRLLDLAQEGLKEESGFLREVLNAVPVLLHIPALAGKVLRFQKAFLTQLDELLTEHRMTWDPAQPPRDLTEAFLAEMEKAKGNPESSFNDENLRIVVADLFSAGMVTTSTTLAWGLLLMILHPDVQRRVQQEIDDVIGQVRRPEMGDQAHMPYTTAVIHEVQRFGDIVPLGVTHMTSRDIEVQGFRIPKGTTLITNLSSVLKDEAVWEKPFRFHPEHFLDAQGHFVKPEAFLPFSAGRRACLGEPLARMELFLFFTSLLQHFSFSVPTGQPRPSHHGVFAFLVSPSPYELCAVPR
Sequence of CYP3A4 (P08684 whole entry): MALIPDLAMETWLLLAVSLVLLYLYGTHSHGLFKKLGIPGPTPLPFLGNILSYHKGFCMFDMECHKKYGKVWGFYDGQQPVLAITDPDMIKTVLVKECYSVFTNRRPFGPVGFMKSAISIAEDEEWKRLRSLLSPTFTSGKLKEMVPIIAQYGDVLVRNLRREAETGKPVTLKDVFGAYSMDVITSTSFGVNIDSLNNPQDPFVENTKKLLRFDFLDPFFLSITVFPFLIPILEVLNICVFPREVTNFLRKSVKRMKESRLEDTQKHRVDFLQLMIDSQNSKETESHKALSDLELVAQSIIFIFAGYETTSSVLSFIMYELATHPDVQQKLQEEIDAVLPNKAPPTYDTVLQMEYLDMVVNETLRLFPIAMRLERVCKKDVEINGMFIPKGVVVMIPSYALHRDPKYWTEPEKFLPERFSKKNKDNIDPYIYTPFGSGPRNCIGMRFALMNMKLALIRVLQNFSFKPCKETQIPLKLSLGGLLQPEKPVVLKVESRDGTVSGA

SMILES: CCN1CC(C)(C)OC(=O)C1CC(=O)Nc1ccc(C(C)C)cc1 (stereo unspecified)
- inhibition at 10 µM (CYP3A4): < 40%
- half-life [1]: > 240 min
- inhibition at 10 µM (CYP1A2): < 40%
- solubility kinetic [2]: 50 µM (≈ 16.6 µg/mL)
- inhibition at 10 µM (CYP2C19): < 40%
- IC50 (Microsporum canis): 6.6 µg/mL (≈ 19.9 µM)
- Activity (Candida albicans [3]): Active
- fraction unbound [4]: 0.061
- inhibition at 10 µM (CYP2D6): < 40%
- MFC99 (Nakaseomyces glabratus): 25 µg/mL (≈ 75.2 µM)
- half-life [5]: 6 min
- half-life [6]: > 240 min
- Drug metabolism [7]: metabolite_detected
- inhibition at 10 µM (CYP2C9): < 40%
- IC50 [8]: 10.6 µg/mL (≈ 31.9 µM)
- inhibition at 10 µM (hERG (KCNH2)): 11%
- CC50 at 72 h [9]: > 20 µg/mL
- MIC (Aspergillus flavus): 12.5 µg/mL (≈ 37.6 µM)
- Papp A→B [10]: 65 ×10⁻⁶ cm/s
- MFC99 (Candida albicans [11]): 12.5 µg/mL (≈ 37.6 µM)
- half-life [12]: 29 min
- IC50 (Sporothrix schenckii): 11.8 µg/mL (≈ 35.5 µM)
- half-life [13]: > 240 min
- MIC (Aspergillus fumigatus): 1.6 µg/mL (≈ 4.81 µM)
- IC50 (Trichophyton rubrum): 6.3 µg/mL (≈ 19 µM)
- Papp B→A [14]: 35 ×10⁻⁶ cm/s
